# Screens from PubChem BioAssay.
# This excerpt belongs to a sample that is enriched for hits.
# Lung fibro prol – blocks proliferation of human lung fibroblasts. AID 719. LL 47 human lung fibroblast viability, ATP luminescence; hits give low values. 1.1% of 85,000 active. viability, % at 10 µM;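 active = viability at or below 50% in the single dose screen; inactive = viability above 50%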;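 note: compound exposure lasted 72 h before the ATP readout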
#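 Material: human LL 47 lung fibroblast cells; quantity: 1,150 cells/well; medium: IMEM plus 15% FBS; doses: 0.1% DMSO in all compound wells; timing: overnight attachment after seeding, then 72 h compound exposure at 37 °C; detection: CellTiter-Glo luminescence; measure: % viability of median cell-only signal; controls: cell-only wells, no compound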
# bCat KO growth – beta-catenin-lacking colon tumor cell growth suppression. HCT116 beta-catenin knockout viability, CellTiter-Glo, 60 h; hits give low values. viability, % at 10 µM. 1.5% of 140,000 active;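 active = viability at or under a set limit, the compound median less 4 SD, cut at about 6% in these data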
# PTEN del growth – PTEN-deleted cell growth suppression. HCT116 PTEN-null viability, CellTiter-Glo, 60 h; hits give low values. viability, % at 10 µM. 1.2% of 140,000 active. AID 827;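 active = viability at or below a set limit, 4 SD under the median of all tested compounds, cut at about 3.7% in these data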;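 note: PTEN knockout HCT116 line with beta catenin targeted HCT116 as companion control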
# HUVEC inhibit – blocks proliferation of human endothelial cells | HUVEC proliferation, CellTiter-Glo luminescence, 72 h; hits give low values | viability, % at 10 µM (by protocol) | 1.1% of 86,000 active | AID 648;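 active = viability at or below 30%; inactive = viability above 30%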
# H69AR inhibit – blocks growth of human H69AR lung tumor cells; H69AR lung tumor viability, ATP luminescence, 72 h; hits give low values; viability, % at 10 µM; 6% of 85,000 active; AID 598;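 active = viability at or below 40%; inactive = viability above 40%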;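 note: multidrug resistant small cell line overexpressing MRP-1 efflux transporter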
# A number is an active result; i = inactive; nt = no result given.
SMILES,Lung fibro prol,bCat KO growth,PTEN del growth,HUVEC inhibit,H69AR inhibit
Cc1ccc(C(=O)O/N=C(\N)c2cccnc2)cc1[N+](=O)[O-],nt,i,i,nt,nt
Cc1nc(Sc2ccccc2)c(C#N)cc1-c1ccccc1,nt,i,i,nt,nt
COc1cccc(C(=O)Nc2ccc(NC(=O)C(C)(C)C)cn2)c1,nt,i,i,i,37
CCOC(=O)COc1ccc(Br)cc1/C=C\c1[nH]c(=O)[nH]c(=O)c1[N+](=O)[O-],nt,i,i,nt,nt
O=C1/C(=C/c2cccnc2)Oc2cc(OS(=O)(=O)c3ccc(F)cc3)ccc21,i,i,i,i,35
Cc1cc(C)n(-c2nnc(C)n2/N=C/c2ccccc2OCc2ccccc2Cl)n1,i,i,i,i,16.1
O=C(Nc1cccnc1)c1cccnc1,i,i,i,i,i
Cc1ccc(C(C)C)c(OCC(=O)Nn2c(C)nc3ccccc3c2=O)c1,i,i,i,i,i
c1ccc(CNc2ncnc3c2cnn3Cc2ccccc2)cc1,i,i,i,i,26
O=C(Nc1ccc(N2CCOCC2)cc1)Nc1ccc2nc(-c3ccco3)c(-c3ccco3)nc2c1,i,i,i,22,9.5
Cc1onc(-c2c(Cl)cccc2Cl)c1C(=O)N1CCCc2ccccc21,i,i,i,i,12
Oc1ccc(CN2CCN(Cc3ccccc3)CC2)c2cccnc12,i,2.4,2.0,i,2.0
O=C(Nc1cccc(S(=O)(=O)N2CCCCC2)c1)Nc1ccc(Cl)cc1Cl,nt,1.5,1.4,nt,nt
Clc1cccc(CSc2nnc(-c3sccc3-n3cccc3)o2)c1,nt,i,i,nt,nt
Nc1ccc(Nc2nc(-c3ccncc3)cs2)cc1,i,i,i,i,37
CCCC(=O)OCC(=O)Nc1ccc(N=Nc2ccccc2)cc1,nt,i,i,nt,nt
Cc1cccc(N/C=C/C(=O)c2cccs2)c1C,nt,i,i,nt,nt
COc1cccc(N=Nc2c(N)[nH]n3c(=O)cc(-c4ccccc4)nc23)c1,nt,3.1,i,nt,nt
O=C(O)CCN1C(=O)C(=C2CCCCCC2)SC1=S,i,i,i,i,i
CCOC(=O)N1CCN(c2c(F)cc3[nH]c(=S)[nH]c3c2Br)CC1,i,i,i,i,8.9
Cc1[nH][nH]c(=O)c1C(c1c(C)[nH][nH]c1=O)c1cn(Cc2ccccc2Cl)c2ccccc12,nt,i,i,nt,nt
COc1ccc(CN2CCN(c3cc(C)nc4c5c(C)cc(C)nc5nn34)CC2)cc1F,i,nt,nt,i,i
Cc1nc(N2CCN(Cc3nc4ccccc4[nH]3)CC2)c2oc3ccccc3c2n1,i,i,i,i,36
CC1(C)Cc2c(c(N3CCOCC3)nc3sc4c(NCc5ccccc5)nnnc4c23)CS1,17.6,i,3.2,24.4,2.0
CCOc1cc(CNc2ccc(N3CCCC3)cc2)cc(Cl)c1OC,nt,i,i,nt,nt
SMILES,Lung fibro prol,bCat KO growth,PTEN del growth,HUVEC inhibit,H69AR inhibit
Cc1c(/C=C/C(=O)c2ccc(Cl)s2)cnn1C,i,i,i,i,i
CCOC(=O)C1CCN(CC(O)COc2ccc(C(C)(C)CC)cc2)CC1 (centres undefined),i,i,i,i,26
CCOC(=O)N1CCC(NC(=O)CCC(=O)N2CC(C)Oc3ccc(C)cc32)CC1 (centres undefined),nt,i,i,nt,nt
COc1cccc(-c2nc(CS(=O)(=O)CC(=O)NC3CCCc4ccccc43)c(C)o2)c1 (centres undefined),i,i,i,i,i
O=C(NCCc1ccncc1)Nc1cccc(Cl)c1,i,i,i,i,i
Cc1ccc(NCc2nnc(SCC(=O)NCc3ccco3)n2CC2CCCO2)c(C)c1 (centres undefined),i,i,i,i,i
Cc1sc2nc(CN3CCCCC3)nc(Cl)c2c1C,nt,5.4,i,nt,nt
COCCCNC(=O)CC(NS(=O)(=O)c1ccc(C)cc1)c1ccco1 (centres undefined),i,i,i,i,i
CO/N=C/C(=N\Nc1ccc(C)cc1)C(=O)c1ccc(OC)cc1,i,i,i,i,22.1
Fc1c(F)c(F)c(N/N=C/c2c[nH]c3ccccc23)c(F)c1F,nt,i,i,nt,nt
N=c1c2c(-c3ccccc3)c(-c3ccccc3)n(Cc3ccco3)c2ncn1Cc1ccccc1,32,1.1,1.9,2.1,9.9
COc1ccccc1Cn1c(/C=C/c2ccccc2)nc2ccccc21,nt,i,i,nt,nt
COc1ccc(OC)c(S(=O)(=O)N2Cc3ccccc3CC2C(=O)Nc2nccs2)c1 (centres undefined),i,i,i,i,i
CCCCn1c(CCC)nc([N+](=O)[O-])c1Sc1ccc(Cl)cn1,i,i,i,i,2.4
CCCCOc1ccc(C(=O)C(CN2CCOCC2)c2ccccc2)cc1 (centres undefined),i,1.9,2.0,2.3,1.0
CC1(C)CC(=O)C2=C(C1)Nc1ccccc1N=C2,i,i,i,i,0.3
Cc1cc(N2CCN(C(=O)c3ccco3)CC2)n2ncc(-c3ccccc3)c2n1,i,i,i,i,27.3
Cc1cccc(OCCNC(=O)c2ccc(Oc3ccc(C(F)(F)F)cc3[N+](=O)[O-])cc2)c1,nt,i,i,nt,nt
COc1ccc(OC)c(NC(=O)c2cc(-c3cc(Cl)ccc3O)n[nH]2)c1,i,i,i,i,1.2
Cc1ccc(Sc2ccc([N+](=O)[O-])cc2[N+](=O)[O-])nc1,nt,i,i,nt,nt
CC(=O)N1c2ccccc2N(Cc2ccc(C)cc2C)C(=O)C1(C)C,46,i,i,i,23
O=c1[nH][nH]c(-c2ccccc2O)c1C(C[N+](=O)[O-])c1ccc(Br)cc1 (centres undefined),nt,4.2,1.6,nt,nt
Nc1cccc2nc3ccccc3cc12,19,4.0,3.2,4.2,9.2
COc1cc(OC)c(OC)cc1CN1CCN(S(=O)(=O)c2ccc(F)cc2)CC1,i,i,i,i,i
Cc1sc2nc(-c3cccs3)nc(N3CCCN(C)CC3)c2c1C,i,nt,nt,21.1,23.9
SMILES,Lung fibro prol,bCat KO growth,PTEN del growth,HUVEC inhibit,H69AR inhibit
Cn1cc([N+](=O)[O-])c(C(=O)N/N=C/c2ccc([N+](=O)[O-])cc2)n1,nt,i,i,nt,nt
Cc1cc(OCC(=O)Nc2ccncc2)ccc1Br,i,i,i,i,i
O=C(COc1ccccc1)N/N=C/c1ccc([N+](=O)[O-])o1,nt,1.3,1.0,nt,nt
O=Cc1ccccc1Oc1ccccc1,nt,i,i,nt,nt
Cc1ccc(NC(=O)CCSc2nnc3ccccn23)cc1,i,i,i,i,i
CCn1c(=N)c(C(N)=O)cc2c(=O)n3cccc(C)c3nc21,i,nt,nt,i,i
COc1cc(-c2nnn(CC(=O)NC3CCS(=O)(=O)C3)n2)ccc1OCc1ccccc1 (centres undefined),i,i,i,i,i
CCCc1nc2sc3c(SCC(=O)NCc4ccco4)ncnc3c2c2c1CCC2,i,i,i,i,8.6
Cc1cc2nc(NC3=NCN(CCCN4CCOCC4)CN3)nc(C)c2cc1C,nt,nt,nt,i,i
